The source made the active and inactive calls. No cut-off for these calls is given here.
How the values were obtained:
[1] = biological target: T1, Hexokinase-4 (Homo sapiens, UniProt P35557); assay: Activation of flag-tagged human recombinant liver glucokinase expressed in Escherichia coli by glucose-6-phosphate dehydrogenase coupled continuous spectrophotometric assay in presence of 10 mM glucose
T1 sequence (P35557 whole entry): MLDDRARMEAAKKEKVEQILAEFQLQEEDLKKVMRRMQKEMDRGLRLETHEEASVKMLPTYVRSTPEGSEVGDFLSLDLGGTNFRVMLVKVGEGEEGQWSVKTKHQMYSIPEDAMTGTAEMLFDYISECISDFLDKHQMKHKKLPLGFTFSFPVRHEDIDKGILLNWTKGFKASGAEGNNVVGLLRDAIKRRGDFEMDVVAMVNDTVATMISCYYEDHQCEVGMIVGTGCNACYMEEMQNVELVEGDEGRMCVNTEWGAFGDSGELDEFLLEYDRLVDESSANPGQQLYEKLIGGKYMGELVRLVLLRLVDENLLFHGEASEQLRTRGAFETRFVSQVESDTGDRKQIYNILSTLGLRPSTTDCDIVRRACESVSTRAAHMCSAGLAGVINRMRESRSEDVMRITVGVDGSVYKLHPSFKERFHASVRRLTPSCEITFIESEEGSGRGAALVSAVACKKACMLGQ

[2] = biological target: T1, Hexokinase-4; assay: Activation of flag-tagged human recombinant liver glucokinase expressed in Escherichia coli by glucose-6-phosphate dehydrogenase coupled continuous spectrophotometric assay in presence of 2.5 mM glucose
[3] = Octanol-water distribution coefficient, log D at pH 7.4 by HPLC-MS analysis
[4] = system: Mus musculus; assay: Glucose lowering effect in KKAy mouse assessed as decrease in blood glucose level at 10 mg/kg, po; format: functional, organism-based; parameters: dose 10 mg/kg
Outline: (§1)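 Male KKAy mice aged nine weeks, fasted 4 h beforehand, given a single oral dose in 0.5% methylcellulose vehicle, with a vehicle-only control group. Blood glucose was read just before dosing and at 0.5, 1, 2 and 4 h afterwards.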

[5] = Oral bioavailability in Beagle dog at 1 mg/kg; format: ADME, organism-based, Canis lupus familiaris; conditions: in vivo
[6] = system: Mus musculus; assay: Glucose lowering effect in KKAy mouse assessed as decrease in blood glucose level at 30 mg/kg, po; format: functional, organism-based; parameters: dose 30 mg/kg; outline: as §1
[7] = Half life in Sprague-Dawley rat at 1 mg/kg, iv; format: ADME, organism-based; parameters: dose 1 mg/kg, route intravenous; conditions: in vivo
[8] = AUC (0 to infinity) in Sprague-Dawley rat at 3 mg/kg, po; format: ADME, organism-based; parameters: dose 3 mg/kg, route oral, time infinity; conditions: plasma
[9] = Cmax in Sprague-Dawley rat at 3 mg/kg, po; format: ADME, organism-based; parameters: dose 3 mg/kg, route oral; conditions: in vivo
[10] = AUC (0 to infinity) in Sprague-Dawley rat at 1 mg/kg, iv; format: ADME, organism-based; parameters: time infinity, dose 1 mg/kg, route intravenous; conditions: plasma
[11] = system: Mus musculus; assay: Glucose lowering effect in high-fat diet mouse assessed as decrease in blood glucose AUC level at 3 mg/kg, po; format: functional, organism-based; parameters: dose 3 mg/kg
Outline: (§2)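 Male high-fat-diet mice aged forty-one weeks, fed freely, dosed orally in 0.5% methylcellulose vehicle against a vehicle-only group. Blood glucose was sampled just before dosing and at 1, 2, 4 and 6 h after.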

[12] = system: Mus musculus; assay: Glucose lowering effect in high-fat diet mouse assessed as decrease in blood glucose level at 3 mg/kg, po; format: functional, organism-based; parameters: dose 3 mg/kg; outline: as §2
[13] = system: Mus musculus; assay: Glucose lowering effect in high-fat diet mouse assessed as decrease in blood glucose level at 10 mg/kg, po; format: functional, organism-based; parameters: dose 10 mg/kg; outline: as §2
[14] = AUC (0 to infinity) in Beagle dog at 1 mg/kg, po; format: ADME, organism-based, Canis lupus familiaris; parameters: dose 1 mg/kg, route oral, time infinity; conditions: plasma
[15] = Tmax in Sprague-Dawley rat at 3 mg/kg, po; format: ADME, organism-based; parameters: dose 3 mg/kg, route oral; conditions: in vivo
[16] = Half life in Beagle dog at 0.3 mg/kg, iv; format: ADME, organism-based, Canis lupus familiaris; parameters: dose 0.3 mg/kg, route intravenous; conditions: in vivo
[17] = Plasma clearance in Beagle dog at 0.3 mg/kg, iv; format: ADME, organism-based, Canis lupus familiaris; parameters: dose 0.3 mg/kg, route intravenous
[18] = system: Mus musculus; assay: Glucose lowering effect in high-fat diet mouse assessed as decrease in blood glucose AUC level at 10 mg/kg, po; format: functional, organism-based; parameters: dose 10 mg/kg; outline: as §2
[19] = Tmax in Beagle dog at 1 mg/kg, po; format: ADME, organism-based, Canis lupus familiaris; parameters: dose 1 mg/kg, route oral; conditions: in vivo
[20] = system: Mus musculus; assay: Glucose lowering effect in normal-fed ICR mouse assessed as decrease in blood glucose AUC level at 10 mg/kg, po; format: functional, organism-based; parameters: dose 10 mg/kg
Outline: (§3)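 Male ICR mice aged ten to eleven weeks, fed ad libitum, given a single oral dose suspended in 0.5% methylcellulose; vehicle alone served as control. Blood glucose was measured immediately before dosing and at 0.5, 1, 1.5, 2, 3 and 4 h afterwards.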

[21] = Volume of distribution at steady state in Sprague-Dawley rat at 1 mg/kg, iv; format: ADME, organism-based; parameters: dose 1 mg/kg, route intravenous; conditions: in vivo, read-out: Vdss
[22] = Plasma clearance in Sprague-Dawley rat at 1 mg/kg, iv; format: ADME, organism-based; parameters: dose 1 mg/kg, route intravenous
[23] = system: Mus musculus; assay: Glucose lowering effect in KKAy mouse assessed as decrease in blood glucose AUC level at 10 mg/kg, po; format: functional, organism-based; parameters: dose 10 mg/kg; outline: as §1
[24] = system: Mus musculus; assay: Glucose lowering effect in normal-fed ICR mouse assessed as decrease in blood glucose AUC level at 3 mg/kg, po; format: functional, organism-based; parameters: dose 3 mg/kg; outline: as §3
[25] = Volume of distribution at steady state in Beagle dog at 0.3 mg/kg, iv; format: ADME, organism-based, Canis lupus familiaris; parameters: dose 0.3 mg/kg, route intravenous; conditions: in vivo, read-out: Vdss
[26] = Oral bioavailability in Sprague-Dawley rat at 3 mg/kg; format: ADME, organism-based; conditions: in vivo
[27] = AUC (0 to infinity) in Beagle dog at 0.3 mg/kg, iv; format: ADME, organism-based, Canis lupus familiaris; parameters: time infinity, dose 0.3 mg/kg, route intravenous; conditions: plasma
[28] = system: Mus musculus; assay: Glucose lowering effect in KKAy mouse assessed as decrease in blood glucose AUC level at 30 mg/kg, po; format: functional, organism-based; parameters: dose 30 mg/kg; outline: as §1
[29] = Cmax in Beagle dog at 1 mg/kg, po; format: ADME, organism-based, Canis lupus familiaris; parameters: dose 1 mg/kg, route oral; conditions: in vivo
[30] = Solubility in water at pH 7.4 by HPLC-UV method

Compound `CS(=O)(=O)c1ccc(Oc2cc(O[C@H]3CCC[C@H]3O)cc(C(=O)Nc3nccs3)c2)cc1` has an EC50 [1] of 110 nM and an EC50 [2] of 260 nM.

Compound `CN1CCC(Oc2cc(Oc3ccc(S(C)(=O)=O)cc3)cc(C(=O)Nc3nccs3)c2)C1` (racemic) has an EC50 [1] of 7300 nM and an EC50 [2] of 24000 nM.

In the case of `CC(CCO)Oc1cc(Oc2ccc(S(C)(=O)=O)cc2)cc(C(=O)Nc2nccs2)c1` (racemic), the EC50 [1] is reported as 60 nM, the logD [3] is reported as 3.4 and the EC50 [2] is reported as 150 nM.

Work on `CS(=O)(=O)c1ccc(Oc2cc(O[C@@H]3CCOC3)cc(C(=O)Nc3nccs3)c2)cc1` yielded an EC50 [1] of 300 nM and an EC50 [2] of 1800 nM.

For `CS(=O)(=O)c1ccc(Oc2cc(OC3CCCC3)cc(C(=O)Nc3nccs3)c2)cc1`, the EC50 [1] was 240 nM, the logD [3] was greater than 5 and the EC50 [2] was 490 nM.

`COCC(C)Oc1cc(Oc2ccc(S(C)(=O)=O)cc2)cc(C(=O)Nc2nccs2)c1` (racemic) showed an EC50 [1] of 70 nM, a logD [3] of 4 and an EC50 [2] of 190 nM.

For `CC(CO)Cc1cc(Oc2ccc(S(C)(=O)=O)cc2)cc(C(=O)Nc2nccs2)c1` (racemic), the EC50 [1] was 250 nM, the logD [3] was 3.4 and the EC50 [2] was 750 nM.

Compound `Cc1csc(NC(=O)c2cc(Oc3ccc(S(C)(=O)=O)cc3)cc(OC(C)C(=O)O)c2)n1` (racemic) has an EC50 [1] of 7400 nM and an EC50 [2] of 30000 nM.

Work on `CS(=O)(=O)c1ccc(Oc2cc(OC3CCNC3)cc(C(=O)Nc3nccs3)c2)cc1` (racemic) yielded an EC50 [1] of 4200 nM and an EC50 [2] of 18000 nM.

Work on `CS(=O)(=O)c1ccc(Oc2cc(OCCO)cc(C(=O)Nc3nccs3)c2)cc1` yielded an EC50 [1] of 200 nM, a logD [3] of 2.4 and an EC50 [2] of 780 nM.

In the case of `C[C@@H](CO)Oc1cc(Oc2ccc(S(C)(=O)=O)cc2)cc(C(=O)Nc2nccs2)c1`, the Activity [4] is reported as “Active”, the bioavailability [5] is reported as 57% and the Activity [6] is reported as “Active”. It also gave a half-life [7] of 78 min, an AUC(0-inf) [8] of 12 µM·h and a Cmax [9] of 3.4 µM. The AUC(0-inf) [10] was 10 µM·h, the Activity [11] was “Active” and the Activity [12] was “Active”. For the same compound, the Activity [13] was “Active”, the AUC(0-inf) [14] was 4.6 µM·h and the Tmax [15] was 18 min. The half-life [16] was 324 min, the clearance [17] was 4.6 mL/min/kg and the Activity [18] was “Active”. The Tmax [19] was 1.2 h, the Activity [20] was “Active” and the Vd [21] was 0.19 L/kg. The clearance [22] was 3.9 mL/min/kg, the Activity [23] was “Active” and the Activity [24] was “Active”. It also gave a Vd [25] of 1.56 L/kg, a bioavailability [26] of 33% and an AUC(0-inf) [27] of 2.4 µM·h. For the same compound, the Activity [28] was “Active” and the Cmax [29] was 800 nM.

Compound `CS(=O)(=O)c1ccc(Oc2cc(O[C@H]3CCC[C@@H]3O)cc(C(=O)Nc3nccs3)c2)cc1` (stereo in doubt) has an EC50 [1] of 170 nM and an EC50 [2] of 280 nM.

For `CC(C)C(CO)Oc1cc(Oc2ccc(S(C)(=O)=O)cc2)cc(C(=O)Nc2nccs2)c1` (racemic), the EC50 [1] was 200 nM, the logD [3] was greater than 4 and the EC50 [2] was 360 nM.

`CS(=O)(=O)c1ccc(Oc2cc(O[C@@H]3CCC[C@H]3O)cc(C(=O)Nc3nccs3)c2)cc1` gave an EC50 [1] of 1600 nM and an EC50 [2] of 3700 nM.

With `CC(CN)Oc1cc(Oc2ccc(S(C)(=O)=O)cc2)cc(C(=O)Nc2nccs2)c1` (racemic) the EC50 [1] was 210 nM, the logD [3] was 1.1 and the EC50 [2] was 1500 nM.

With `CC(C)Oc1cc(Oc2ccc(S(C)(=O)=O)cc2)cc(C(=O)Nc2nccs2)c1` the EC50 [1] was 60 nM, the logD [3] was greater than 5 and the EC50 [2] was 170 nM.

With `CS(=O)(=O)c1ccc(Oc2cc(OC(CO)C(F)(F)F)cc(C(=O)Nc3nccs3)c2)cc1` (racemic) the EC50 [1] was 240 nM, the logD [3] was greater than 4 and the EC50 [2] was 790 nM.

For `CS(=O)(=O)c1ccc(Oc2cc(O[C@@H]3CCC[C@@H]3O)cc(C(=O)Nc3nccs3)c2)cc1`, the EC50 [1] was 1200 nM and the EC50 [2] was 3400 nM.

With `CS(=O)(=O)c1ccc(Oc2cc(OC3CCOCC3)cc(C(=O)Nc3nccs3)c2)cc1` the EC50 [1] was 120 nM, the logD [3] was 4.1 and the EC50 [2] was 460 nM.

`Cn1cnnc1Sc1ccc(N)c(C(=O)Nc2nccs2)c1` gave an EC50 [1] of 140 nM and an EC50 [2] of 420 nM.

`CS(=O)(=O)c1ccc(Oc2cc(O[C@H]3CCOC3)cc(C(=O)Nc3nccs3)c2)cc1` showed an EC50 [1] of 50 nM and an EC50 [2] of 190 nM.

`CC(CN(C)C)Oc1cc(Oc2ccc(S(C)(=O)=O)cc2)cc(C(=O)Nc2nccs2)c1` (racemic) gave an EC50 [1] of 2600 nM and an EC50 [2] of 12000 nM.

`COCC(COC)Oc1cc(Oc2ccc(S(C)(=O)=O)cc2)cc(C(=O)Nc2nccs2)c1` showed an EC50 [1] of 120 nM, a logD [3] greater than 4 and an EC50 [2] of 610 nM.

`CS(=O)(=O)c1ccc(Oc2cc(OC3CCOC3)cc(C(=O)Nc3nccs3)c2)cc1` (racemic) gave a logD [3] of 4.2.

In the case of `Cc1csc(NC(=O)c2cc(Oc3ccc(S(C)(=O)=O)cc3)cc(OC(C)C)c2)n1`, the logD [3] is reported as greater than 5, the solubility [30] is reported as less than 0.1 µg/mL and the Activity [20] is reported as “inactive”. The Activity [24] was “inactive”.

In the case of `CS(=O)(=O)c1ccc(Oc2cc(O[C@H]3CCC[C@@H]3O)cc(C(=O)Nc3nccs3)c2)cc1` (stereo in doubt; 6j), the EC50 [1] is reported as 90 nM and the EC50 [2] is reported as 160 nM.

For `CS(=O)(=O)c1ccc(Oc2cc(O[C@H]3CCC[C@H]3O)cc(C(=O)Nc3nccs3)c2)cc1` (racemic), the EC50 [1] was 120 nM, the logD [3] was 3.4 and the EC50 [2] was 460 nM.

Work on `CCC(COC)Oc1cc(Oc2ccc(S(C)(=O)=O)cc2)cc(C(=O)Nc2nccs2)c1` (racemic) yielded an EC50 [1] of 60 nM, a logD [3] greater than 5 and an EC50 [2] of 190 nM.
